As a reminder, the MIC is the least concentration at which growth counts as inhibited. Higher therefore signals a need for much substance.

This note sets out measurements from ChEMBL document CHEMBL4359823, “Switching on the activity of 1,5-diaryl-pyrrole derivatives against drug-resistant ESKAPE bacteria: Structure-activity relationships and mode of action studies” (Eur J Med Chem, 2019).

What all share (format): functional
Assay [1] has as its system Enterococcus faecalis. Description: Antibacterial activity against vancomycin resistant Enterococcus faecalis NCTC12204 measured after overnight incubation by microbroth dilution method. The gist of the method: (§1)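 Microbroth dilution: DMSO stocks diluted in water, 2-fold series. Overnight TSB cultures back-diluted to OD 0.01 and mixed 1:1 with compound. Incubated overnight at 37 °C; MIC taken as lowest concentration without visible growth (<0.1 OD600). Run in duplicate; matching DMSO levels checked for effect on growth.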
A general note: Broth dilution looks for growth in wells or tubes with falling amounts of substance.

Assay [2] deals with Enterococcus faecalis. Description: Antibacterial activity against vancomycin resistant Enterococcus faecalis NCTC12201 measured after overnight incubation by microbroth dilution method. The gist of the method:
as §1

Assay [3] concerns Staphylococcus aureus. Description: Antibacterial activity against methicillin sensitive Staphylococcus aureus NCTC 6571 measured after overnight incubation by microbroth dilution method. Summed up:
as §1

Assay [4] concerns Staphylococcus aureus. Description: Antibacterial activity against methicillin resistant Staphylococcus aureus NCTC13616 measured after overnight incubation by microbroth dilution method. Summed up:
as §1

The test system of assay [5] is Staphylococcus aureus. Description: Antibacterial activity against methicillin resistant Staphylococcus aureus NCTC13277 measured after overnight incubation by microbroth dilution method. The gist of the method:
as §1

In assay [6] the test system is Enterococcus faecalis. Description: Antibacterial activity against vancomycin sensitive Enterococcus faecalis NCTC775 measured after overnight incubation by microbroth dilution method. The gist of the method:
as §1

The test system of assay [7] is Klebsiella pneumoniae. Description: Antibacterial activity against Klebsiella pneumoniae NCTC13368 measured after overnight incubation by microbroth dilution method. Summed up: (§2)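 Microbroth dilution MIC. Compound DMSO stocks were diluted in water as a 2-fold series. Overnight TSB cultures were back-diluted to OD 0.01 and mixed 1:1 with compound. Plates were incubated overnight at 37 °C. MIC was the lowest concentration without visible growth (<0.1 OD600), run in duplicate.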

The test system of assay [8] is Klebsiella pneumoniae. Description: Antibacterial activity against Klebsiella pneumoniae M6 measured after overnight incubation by microbroth dilution method. The gist of the method: as §2
The test system of assay [9] is Acinetobacter baumannii. Description: Antibacterial activity against Acinetobacter baumannii AYE measured after overnight incubation by microbroth dilution method. The gist of the method:
as §2

In assay [10] the test system is Acinetobacter baumannii. Description: Antibacterial activity against Acinetobacter baumannii ATCC 17978 measured after overnight incubation by microbroth dilution method. Summed up:
as §2

Assay [11] concerns Pseudomonas aeruginosa. Description: Antibacterial activity against Pseudomonas aeruginosa PAO1 measured after overnight incubation by microbroth dilution method. The gist of the method:
as §2

In assay [12] the test system is Pseudomonas aeruginosa. Description: Antibacterial activity against Pseudomonas aeruginosa NCTC13437 measured after overnight incubation by microbroth dilution method. The gist of the method:
as §2

The test system of another assay is Escherichia coli. Description: Antibacterial activity against Escherichia coli NCTC12923 measured after overnight incubation by microbroth dilution method. Summed up: as §2

Each structure is given as a SMILES string. In brackets after ≈: the same amount, converted by molar mass. Where only a bound is given, the exact number is not on record here.

With `Cc1c(CNC2CCCCC2)cc(-c2ccc(Cl)cc2)n1-c1ccc([N+](=O)[O-])cc1`, the minimal inhibitory concentration (MIC) came out at 4 µg/mL (≈ 9.44 µM) with Enterococcus faecalis [1]; 8 µg/mL (≈ 18.9 µM) in the assay with Enterococcus faecalis [2]; 8 µg/mL (≈ 18.9 µM) against Staphylococcus aureus [3]; 16 µg/mL (≈ 37.7 µM) against Staphylococcus aureus [4]; 16 µg/mL (≈ 37.7 µM) with Staphylococcus aureus [5]; 8 µg/mL (≈ 18.9 µM) in the assay with Enterococcus faecalis [6]. Besides, the minimum inhibitory concentration (MIC) is more than 128 µg/mL in the assay with Klebsiella pneumoniae [7]; more than 128 µg/mL in the assay on Klebsiella pneumoniae [8]; 128 µg/mL (≈ 302 µM) in the assay on Acinetobacter baumannii [9]; 128 µg/mL (≈ 302 µM) in the assay on Acinetobacter baumannii [10]; more than 128 µg/mL with Pseudomonas aeruginosa [11]; more than 128 µg/mL in the assay on Pseudomonas aeruginosa [12]. For the same molecule, the MIC against Escherichia coli is more than 128 µg/mL.
Turning to `Cc1c(CNCCCCCCCCNC(=N)N)cc(-c2ccc(Cl)cc2)n1-c1ccc(Cl)cc1`, the MIC against Enterococcus faecalis [1] was 4 µg/mL (≈ 7.99 µM); against Enterococcus faecalis [2], 8 µg/mL (≈ 16 µM); against Staphylococcus aureus [3], 4 µg/mL (≈ 7.99 µM); against Staphylococcus aureus [4], 4 µg/mL (≈ 7.99 µM); in the assay on Staphylococcus aureus [5] it was 4 µg/mL (≈ 7.99 µM); against Enterococcus faecalis [6], 8 µg/mL (≈ 16 µM). Also, the MIC turned out to be 32 µg/mL (≈ 63.9 µM) in the assay with Klebsiella pneumoniae [7]; 16 µg/mL (≈ 32 µM) in the assay with Klebsiella pneumoniae [8]; 32 µg/mL (≈ 63.9 µM) against Acinetobacter baumannii [9]; 8 µg/mL (≈ 16 µM) against Acinetobacter baumannii [10]; 128 µg/mL (≈ 256 µM) against Pseudomonas aeruginosa [11]; 64 µg/mL (≈ 128 µM) against Pseudomonas aeruginosa [12]. The MIC against Escherichia coli came to 8 µg/mL (≈ 16 µM).
As to `Cc1c(CNC2CCCCC2)cc(-c2ccc(Cl)cc2)n1-c1ccc(O)cc1`, the MIC with Enterococcus faecalis [1] is 32 µg/mL (≈ 81 µM); in the assay with Enterococcus faecalis [2], 32 µg/mL (≈ 81 µM); in the assay on Staphylococcus aureus [3], 32 µg/mL (≈ 81 µM); in the assay on Staphylococcus aureus [4], 8 to 64 µg/mL (≈ 20.3 to 162 µM); against Staphylococcus aureus [5], 32 µg/mL (≈ 81 µM); against Enterococcus faecalis [6], 64 µg/mL (≈ 162 µM). Moreover, the minimum inhibitory concentration (MIC) against Klebsiella pneumoniae [7] is more than 128 µg/mL; against Klebsiella pneumoniae [8], more than 128 µg/mL; in the assay with Acinetobacter baumannii [9], more than 128 µg/mL; against Acinetobacter baumannii [10], 128 µg/mL (≈ 324 µM); in the assay on Pseudomonas aeruginosa [11], more than 128 µg/mL; with Pseudomonas aeruginosa [12], more than 128 µg/mL. In addition, the MIC with Escherichia coli was more than 128 µg/mL.
Regarding `Cc1c(CNCC2CCCCC2)cc(-c2ccc(Cl)cc2)n1-c1ccc(Cl)cc1`, the MIC against Enterococcus faecalis [1] is 2 µg/mL (≈ 4.68 µM); in the assay with Enterococcus faecalis [2], 4 µg/mL (≈ 9.36 µM); against Staphylococcus aureus [3] it was 4 µg/mL (≈ 9.36 µM); in the assay with Staphylococcus aureus [4], 4 µg/mL (≈ 9.36 µM); against Staphylococcus aureus [5], 4 µg/mL (≈ 9.36 µM); in the assay with Enterococcus faecalis [6], 2 µg/mL (≈ 4.68 µM). In addition, the minimal inhibitory concentration (MIC) in the assay on Klebsiella pneumoniae [7], against Klebsiella pneumoniae [8], in the assay with Acinetobacter baumannii [9], in the assay with Acinetobacter baumannii [10], against Pseudomonas aeruginosa [11] and against Pseudomonas aeruginosa [12] was more than 128 µg/mL each time. Also, in the assay on Escherichia coli, the MIC is more than 128 µg/mL.
In the case of `Cc1c(CNC2CCCCC2)cc(-c2ccc(Cl)cc2)n1-c1cccc(F)c1`, the MIC was 4 µg/mL (≈ 10.1 µM) with Enterococcus faecalis [1]; 4 µg/mL (≈ 10.1 µM) in the assay on Enterococcus faecalis [2]; 8 µg/mL (≈ 20.2 µM) against Staphylococcus aureus [3]; 8 µg/mL (≈ 20.2 µM) with Staphylococcus aureus [4]; 8 µg/mL (≈ 20.2 µM) in the assay on Staphylococcus aureus [5]; 8 µg/mL (≈ 20.2 µM) in the assay on Enterococcus faecalis [6]. Further, the MIC was more than 128 µg/mL in the assay with Klebsiella pneumoniae [7]; more than 128 µg/mL in the assay on Klebsiella pneumoniae [8]; 128 µg/mL (≈ 322 µM) with Acinetobacter baumannii [9]; 128 µg/mL (≈ 322 µM) against Acinetobacter baumannii [10]; more than 128 µg/mL with Pseudomonas aeruginosa [11]; more than 128 µg/mL against Pseudomonas aeruginosa [12]. This molecule gave an MIC in the assay on Escherichia coli of more than 128 µg/mL.
On to `COc1ccc(-n2c(-c3ccc(Cl)cc3)cc(CNC3CCCCC3)c2C)cc1`, for which the MIC was 8 µg/mL (≈ 19.6 µM) against Enterococcus faecalis [1]; 8 µg/mL (≈ 19.6 µM) in the assay on Enterococcus faecalis [2]; 16 µg/mL (≈ 39.1 µM) against Staphylococcus aureus [3]; 16 µg/mL (≈ 39.1 µM) in the assay on Staphylococcus aureus [4]; 16 µg/mL (≈ 39.1 µM) against Staphylococcus aureus [5]; 8 µg/mL (≈ 19.6 µM) in the assay on Enterococcus faecalis [6]. Moreover, the MIC with Klebsiella pneumoniae [7] was more than 128 µg/mL; in the assay on Klebsiella pneumoniae [8], more than 128 µg/mL; with Acinetobacter baumannii [9] it was more than 128 µg/mL; in the assay with Acinetobacter baumannii [10], 128 µg/mL (≈ 313 µM); against Pseudomonas aeruginosa [11] it was more than 128 µg/mL; against Pseudomonas aeruginosa [12] it was more than 128 µg/mL. The MIC against Escherichia coli was more than 128 µg/mL.
As to `Cc1cc(CNC2CCCCC2)c(C)n1-c1ccc(Cl)cc1`, the MIC against Enterococcus faecalis [1] was 16 µg/mL (≈ 50.5 µM); in the assay on Enterococcus faecalis [2], 32 µg/mL (≈ 101 µM); against Staphylococcus aureus [3], 64 µg/mL (≈ 202 µM); with Staphylococcus aureus [4], 64 µg/mL (≈ 202 µM); against Staphylococcus aureus [5], 64 µg/mL (≈ 202 µM); against Enterococcus faecalis [6] it was 32 µg/mL (≈ 101 µM). For the same molecule, the MIC against Klebsiella pneumoniae [7], in the assay with Klebsiella pneumoniae [8], in the assay on Acinetobacter baumannii [9], with Acinetobacter baumannii [10], against Pseudomonas aeruginosa [11] and against Pseudomonas aeruginosa [12] was more than 64 µg/mL throughout.
`Cc1cc(CNCCCCCCCCNC(=N)N)c(C)n1-c1ccc(Cl)cc1`: the MIC in the assay on Enterococcus faecalis [1] is 4 to 8 µg/mL (≈ 9.9 to 19.8 µM); against Enterococcus faecalis [2], 16 µg/mL (≈ 39.6 µM); against Staphylococcus aureus [3], 4 µg/mL (≈ 9.9 µM); in the assay on Staphylococcus aureus [4], 8 µg/mL (≈ 19.8 µM); in the assay with Staphylococcus aureus [5], 8 µg/mL (≈ 19.8 µM); against Enterococcus faecalis [6] it was 8 to 16 µg/mL (≈ 19.8 to 39.6 µM). For the same molecule, the minimal inhibitory concentration (MIC) in the assay on Klebsiella pneumoniae [7] was more than 128 µg/mL; in the assay on Klebsiella pneumoniae [8] it was 128 µg/mL (≈ 317 µM); against Acinetobacter baumannii [9], 64 µg/mL (≈ 158 µM); with Acinetobacter baumannii [10] it was 16 µg/mL (≈ 39.6 µM); in the assay with Pseudomonas aeruginosa [11], more than 128 µg/mL; against Pseudomonas aeruginosa [12], 64 µg/mL (≈ 158 µM). Besides, in the assay on Escherichia coli, the minimal inhibitory concentration (MIC) worked out at 16 µg/mL (≈ 39.6 µM).
